Measurements taken from ChEMBL document CHEMBL1147153, “Development of ruthenium antitumor drugs that overcome multidrug resistance mechanisms” (J Med Chem, 2007).
pIC50: −log10 of the molar value. Activity calls are given as the source filed them. The calls are words filed in the database; no cut-off is given here.

Tests used:
[1] = tested on: A549; experiment: Cytotoxicity against human A549 cells by MTT assay; type: cell-based
Summary of the method: (§1)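 Cells plated 24 h, then exposed 72 h to compound at 1-300 µM. Compound was diluted from a fresh DMSO stock (20 mM for A549, HT29, T47D; 10 mM for TS/A, HBL-100) into 5%-serum medium, with at most 0.5% or 1% v/v DMSO respectively. Growth media: DMEM (A549, HT29, T47D), McCoy's 5A (HBL-100). MTT (5 mg/mL in PBS, 2.5 µL/100 µL medium) was added for 2 h at 37 °C; formazan dissolved in DMSO and read at OD 570 nm.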

[2] = tested on: HT-29; experiment: Cytotoxicity against human HT29 cells by MTT assay; type: cell-based; summary of the method: as §1
[3] = tested on: T47D; experiment: Cytotoxicity against human T47D cells by MTT assay; type: cell-based; summary of the method: as §1
[4] = tested on: TS/A; experiment: Cytotoxicity against […] TS/A cells by MTT assay; type: cell-based; conditions: Mus musculus; summary of the method: as §1
[5] = Cytotoxicity against human HBL100 cells by MTT assay; type: cell-based; conditions: HBL-100; summary of the method: as §1
[6] = tested on: A549; experiment: Inhibition of P-gp in A549 cells assessed as drug concentration required to double baseline fluorescence level by calcein-AM uptake assay; type: cell-based; conditions: Homo sapiens
Summary of the method: (§2)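 A549 Pgp activity: cells washed in Hanks salt solution with 10 mM HEPES, preincubated 30 min in that buffer, then 15 min with compound. Calcein-AM (1 µM final) added for a further 60 min; uptake stopped on ice, cells washed cold and lysed 15 min in 1% Triton X-100/PBS. Calcein fluorescence read at ex 485/em 530 nm; reported as F2.0 (concentration doubling baseline fluorescence) or inhibition at 80 µM relative to verapamil.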

[7] = biological target: P-gp (ABCB1) (Homo sapiens, UniProt P08183); experiment: Inhibition of P-gp in A549 cells at 80 uM by calcein-AM uptake assay relative to verapamil; type: cell-based; conditions: probe calcein-AM; summary of the method: as §2
[8] = tested on: A549; experiment: Drug accumulation in human A549 cells after 1 hrs; type: functional, cell-based
Summary of the method: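 A549 cells grown on slides were exposed to 100 µM compound for 0.5-4 h, PBS-washed, fixed 5 min in 4% buffered paraformaldehyde, and imaged by fluorescence microscopy under 365 nm irradiation with a 1 s exposure.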

P-gp (ABCB1), sequence (P08183 whole entry): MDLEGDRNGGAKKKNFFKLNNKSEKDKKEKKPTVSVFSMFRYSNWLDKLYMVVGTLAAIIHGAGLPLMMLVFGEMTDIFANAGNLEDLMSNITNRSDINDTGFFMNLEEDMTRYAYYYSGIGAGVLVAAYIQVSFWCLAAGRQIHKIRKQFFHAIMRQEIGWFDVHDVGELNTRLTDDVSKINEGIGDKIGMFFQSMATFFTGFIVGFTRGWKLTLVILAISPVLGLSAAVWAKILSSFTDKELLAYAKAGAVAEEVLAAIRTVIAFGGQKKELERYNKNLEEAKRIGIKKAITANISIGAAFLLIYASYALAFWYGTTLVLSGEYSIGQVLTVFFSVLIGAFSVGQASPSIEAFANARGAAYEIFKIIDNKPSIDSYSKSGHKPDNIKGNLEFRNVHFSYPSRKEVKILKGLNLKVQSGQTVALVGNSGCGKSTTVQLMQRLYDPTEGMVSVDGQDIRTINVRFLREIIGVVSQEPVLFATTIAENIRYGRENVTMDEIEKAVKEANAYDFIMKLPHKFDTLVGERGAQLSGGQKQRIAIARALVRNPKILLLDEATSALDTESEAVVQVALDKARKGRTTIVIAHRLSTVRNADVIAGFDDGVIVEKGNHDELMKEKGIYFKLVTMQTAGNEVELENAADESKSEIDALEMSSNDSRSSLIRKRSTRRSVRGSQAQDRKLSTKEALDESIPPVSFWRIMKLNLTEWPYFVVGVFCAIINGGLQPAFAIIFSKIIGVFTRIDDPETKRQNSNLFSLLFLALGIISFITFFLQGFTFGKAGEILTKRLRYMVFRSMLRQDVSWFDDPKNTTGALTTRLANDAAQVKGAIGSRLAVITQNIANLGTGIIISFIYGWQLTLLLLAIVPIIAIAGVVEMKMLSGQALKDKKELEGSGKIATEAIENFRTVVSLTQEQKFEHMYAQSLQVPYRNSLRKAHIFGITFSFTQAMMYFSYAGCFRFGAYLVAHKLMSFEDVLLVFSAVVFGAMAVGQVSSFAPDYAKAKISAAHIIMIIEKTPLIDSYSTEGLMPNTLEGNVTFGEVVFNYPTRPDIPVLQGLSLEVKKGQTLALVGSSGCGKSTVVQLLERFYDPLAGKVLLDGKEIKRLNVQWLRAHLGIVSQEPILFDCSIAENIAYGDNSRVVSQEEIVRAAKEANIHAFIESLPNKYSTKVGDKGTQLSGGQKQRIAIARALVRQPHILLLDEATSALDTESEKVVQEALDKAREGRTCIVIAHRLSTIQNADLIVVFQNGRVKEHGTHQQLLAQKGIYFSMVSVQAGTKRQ

SMILES	inhibition at 80 µM [7] [%]	pIC50 [1]	pIC50 [2]	pIC50 [3]	pIC50 [4]	pIC50 [5]	Activity [6] [µM]	Activity [8]
O=C(CCl)N1c2ccccc2Oc2ccccc21		< 4.00	4.96	5.15	4.40	4.54		
c1ccc2c(-n3ccnc3)c3ccccc3cc2c1	18	4.12	4.35	4.47	4.00	3.66	> 100	Active
COc1ccc(CCN(C)CCCC(C#N)(c2ccc(OC)c(OC)c2)C(C)C)cc1OC (stereo not drawn)							7	

Now from value to compound, other results behind:

inhibition at 80 µM [7] [%]	SMILES	pIC50 [1]	pIC50 [2]	pIC50 [3]	pIC50 [4]	pIC50 [5]	Activity [6] [µM]	Activity [8]
65	O=C(Cn1cnc2ccccc21)N1c2ccccc2Oc2ccccc21 [PHENOXBENZIMID]	4.12	4.48	4.04	4.29	< 4.00	23	
24	O=C(Cn1ccnc1)N1c2ccccc2Oc2ccccc21 [PHENOXIMID]	< 4.00	4.77	4.02	4.52	4.64	> 100	
